An excerpt weighted towards active compounds, which were near 2.3% of everything screened.
Tb hexokinase: Trypanosoma brucei hexokinase 1 inhibitors, primary screen, biochemical, G6PDH-coupled NADH absorbance, MLSCN library; AID 1430, 2008; hexokinase 1 [Trypanosoma brucei]; inhibition, % at 10 µM; recombinant TbHK1, G6PDH-coupled NADH A340; actives 0.11% (n = 220,000);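 active = inhibition of 50% or more in the single-dose primary screen; inactive = inhibition below 50%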
NPY-Y1 antag: NPY-Y1 receptor antagonists, primary screen, cell-based; Neuropeptide Y receptor type 1 (Homo sapiens), P25929; HEK293-CNG Y1 cells, membrane potential fluorescence; NPY at EC95, then isoproterenol; inhibition, % at 3.6 µM; actives 1% (n = 200,000); AID 1040, 2008;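 active = inhibition above the campaign mean inhibition of all tested compounds plus 3 SD, cut at about 20% in these data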;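 note: 0% = DMSO wells given NPY plus isoproterenol and 100% = isoproterenol alone without NPY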
Target sequence (P25929 whole entry, looked up): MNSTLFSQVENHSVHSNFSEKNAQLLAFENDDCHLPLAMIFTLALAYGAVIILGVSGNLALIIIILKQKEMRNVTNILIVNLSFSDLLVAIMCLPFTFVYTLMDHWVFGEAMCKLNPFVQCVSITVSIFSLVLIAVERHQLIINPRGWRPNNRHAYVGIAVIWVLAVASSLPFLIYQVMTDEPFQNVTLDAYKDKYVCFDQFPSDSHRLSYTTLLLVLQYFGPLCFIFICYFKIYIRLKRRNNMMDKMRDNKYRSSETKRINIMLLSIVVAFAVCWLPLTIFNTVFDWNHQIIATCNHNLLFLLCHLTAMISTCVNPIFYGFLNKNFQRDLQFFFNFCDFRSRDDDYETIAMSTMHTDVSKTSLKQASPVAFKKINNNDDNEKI
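Material: HEK293 Y1/CNG channel cell line; also added: NPY (25 nM), isoproterenol (1 µM), Ro 20-1724 (25 µM); doses: one concentration, 3.6 µM, in 0.4% DMSO; schedule: compound incubation 1 h at room temperature, readout 45 min post-stimulation; technique: membrane potential fluorescence; measure: fluorescence ratio normalized to % inhibition between controls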
Calpain2 inh: inhibitors of pig calpain II, primary screen, biochemical, fluorogenic peptide substrate, 1536-well. purified calpain II, 30 min. inhibition, % at 16 µM. actives 0.37% (n = 220,000). AID 1236, 2008;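 active = inhibition above about 50%, limit read from the data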
NPY1 pot ag: NPY-Y1 receptor potentiators or agonists, primary screen, cell-based; Neuropeptide Y receptor type 1 (Homo sapiens), P25929; actives 0.37% (n = 220,000); NPY-Y1 expressing cells, potentiator/agonist activation; activation, % at 3.6 µM; in the data active = activation above about 33%, passing the limit was not always enough;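 note: cells stimulated with NPY at EC10 then isoproterenol at EC100; 0% = low agonist plus stimulus and 100% = saturating agonist plus stimulus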
NPY-Y2 antag: NPY-Y2 receptor antagonists, primary screen, cell-based; Neuropeptide Y receptor type 2 (Homo sapiens), P49146; NPY-Y2 expressing cells, antagonist mode; inhibition, % at 2.7 µM; actives 0.99% (n = 140,000); AID 793, 2007; in the data active = inhibition above about 17%;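 note: 0% = vehicle with agonist challenge and 100% = reference antagonist with challenge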
NPY-Y2 PAM-ag: NPY-Y2 potentiators or agonists, primary screen, cell-based. Neuropeptide Y receptor type 2 (Homo sapiens), P49146. cells expressing NPY-Y2, potentiator/agonist read-out. activation, % at 3.6 µM. actives 0.45% (n = 220,000); in the data active = activation above about 27%;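 note: cells stimulated with NPY near EC25 plus isoproterenol at EC100; 0% = vehicle plus submaximal agonist and 100% = vehicle plus saturating agonist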
NPY-Y2 confirm: NPY-Y2 potentiators or agonists, confirmation, cell-based. activation, % at 3.6 µM. cell-based NPY-Y2 potentiator/agonist assay. AID 1539, 2009. actives 20% (n = 450). shares compounds with NPY-Y2 PAM-ag; in the data active = activation above about 33%
NPY-Y1 potentiator: NPY-Y1 potentiators or agonists, counter-screen for NPY-Y2 potentiator project, cell-based, fluorescence; activation, % at 3.6 µM; shares compounds with NPY-Y2 PAM-ag; Y1 HEK293-CNG cells, membrane potential fluorescence; actives 20% (n = 450); in the data active = activation above about 45%;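 note: cells stimulated with submaximal NPY then isoproterenol with phosphodiesterase inhibitor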
NPY-Y1 ag 2: NPY-Y1 direct agonists, selectivity assay for NPY-Y2 potentiator project, cell-based, fluorescence. shares compounds with NPY-Y2 PAM-ag. HEK293 Y1-CNGC, membrane potential fluorescence, agonism. activation, % at 3.6 µM. actives 37% (n = 450). AID 1702, 2009;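 active = activation above the mean of DMSO-only control wells plus 3 SD, cut at about 18% in these data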;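 note: cells stimulated with 1 µM isoproterenol plus the PDE inhibitor Ro 20-1724; 0% = isoproterenol with DMSO and no NPY and 100% = 40 nM NPY; Y1 agonists lower the membrane potential dye signal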
CNGC inhibitor: CNGC cAMP sensor activity inhibitors, counter-screen for NPY-Y2 potentiator project, cell-based, HEK293-CNG parental, membrane potential fluorescence; shares compounds with NPY-Y2 PAM-ag; isoproterenol cAMP; inhibition, % at 3.6 µM; actives 32% (n = 450);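 active = inhibition above the control-well mean plus 3 SD of those wells, cut at about 22% in these data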;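 note: 0% = DMSO with isoproterenol and 100% = DMSO without isoproterenol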
NPY-Y2 ag 2: NPY-Y2 direct agonists, counter-screen for NPY-Y2 potentiator project, cell-based, fluorescence; shares compounds with NPY-Y2 PAM-ag; HEK293 Y2/CNGC cells, membrane potential fluorescence, agonist mode; activation, % at 3.6 µM; actives 56% (n = 450); AID 1710, 2009;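 active = activation above the mean of solvent-only control wells plus 3 SD, cut at about 10% in these data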;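 note: cells stimulated by isoproterenol with no NPY added so direct agonism is tested; 0% = DMSO with isoproterenol alone and 100% = NPY at EC100 plus isoproterenol; agonism lowers probe fluorescence through less cAMP and CNG channel opening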
* = called active by the depositor; . = not tested or not shown.

SMILES	Tb hexokinase	NPY-Y1 antag	Calpain2 inh	NPY1 pot ag	NPY-Y2 antag	NPY-Y2 PAM-ag	NPY-Y2 confirm	NPY-Y1 potentiator	NPY-Y1 ag 2	CNGC inhibitor	NPY-Y2 ag 2
CCOc1cc(C(=S)N2CCOCC2)ccc1OS(=O)(=O)c1ccc(NC(C)=O)cc1	-2	6	10	8	10	33*	5	-16	-10	-2	-6
Cc1n[nH]c(C)c1N=Nc1ccc(Br)cc1	-29	-8	17	30	.	31*	14	27	0	18	5
Cc1c(NC(=O)CN2CCN(c3ccc(O)cc3)CC2)c(=O)n(-c2ccccc2)n1C	0	-4	-10	1	.	-1	.	.	.	.	.
CCN(CC)c1ccc(NC(=O)COC(=O)COc2ccccc2[N+](=O)[O-])cc1	-7	-2	23	-3	2	-10	.	.	.	.	.
CC1=CC(=O)C(C(C)C)=C/C1=N/OS(=O)(=O)c1ccccc1	-6	.	-13	35	.	63*	26	9	2	11	22*
O=C(Nc1cccnc1)c1ccc(COc2ccccc2Cl)o1	2	-9	14	18	0	18	.	.	.	.	.
O=C(c1ccc(Cl)c([N+](=O)[O-])c1)N1CCN(c2ccccn2)CC1	-2	-7	7	21	1	9	.	.	.	.	.
O=C(Nc1ccc(S(=O)(=O)Nc2ncccn2)cc1)c1ccc(Br)s1	-1	0	1	12	1	28*	3	5	10	7	9
Cc1ccc(S(=O)(=O)N2CCCN(S(=O)(=O)c3ccc(C)cc3)CC2)cc1	5	-5	-8	-4	1	-1	.	.	.	.	.
O=C1CCc2ccccc2N1	-11	.	-1	-18	.	-7	.	.	.	.	.
Cc1cccc(C(=O)NC(=S)NNC(=O)COc2c(C)cccc2C)c1	8	3	-36	11	15	1	.	.	.	.	.
O=C(Cn1cnc2ccccc2c1=O)c1ccc(Cl)cc1	7	3	17	-5	.	-3	.	.	.	.	.
CC1(C)Cc2c(cnn2-c2ccccc2)C(=O)/C1=N\NC(=O)c1ccccc1N	-6	1	2	19	1	17	.	.	.	.	.
Cc1cccc(C)c1NC(=O)COC(=O)C1CC(=O)N(Cc2ccccc2)C1 (configuration not stated)	3	0	-15	-6	.	-5	.	.	.	.	.
CCN(CC)C(=O)C(=O)Nc1ccc(OCc2ccccc2)cc1	3	-3	3	18	.	25	.	.	.	.	.
Cc1ccc2[nH]c(=O)c(CNC(C)C)cc2c1	-12	-1	-25	29	0	99*	1	4	-6	2	8
O=C(NC1CCCC1)C(=O)N(Cc1cccnc1)C(C(=O)NCC1CCCO1)c1ccco1 (configuration not stated)	0	2	-6	-9	.	1	.	.	.	.	.
COc1cccc(C(=O)Nc2ccccc2F)c1	-1	4	8	16	.	30*	-3	-5	5	3	-4
COc1ccc(Cn2c(O)c(C=Nc3ccccc3C(=O)O)c3ccccc3c2=O)cc1	-4	.	5	47	.	54*	17	29	28*	4	27*
O=C(COC(=O)CSc1cccc2cccc(Cl)c12)Nc1ncc(C(F)(F)F)cc1Cl	11	2	12	-44	14	-21	.	.	.	.	.
CC(=O)OCC1O[C@@H](O[C@@H]2C[C@H]3C(C)(C)[C@H](OC(C)=O)CC[C@]3(C)[C@H]3CC[C@]45C[C@]4(CC[C@H]5[C@@H](C)C[C@@H](O)[C@H](O)C(C)(C)O)[C@@]32C)[C@H](O)[C@@H](O)[C@@H]1O (some centres not stated)	-10	-10	-82	31	0	35*	32	31	39*	26*	35*
COc1ccc(C)cc1NC(=O)c1ccccc1NS(=O)(=O)c1ccc(Cl)s1	-5	7	5	-2	.	58*	-6	-46	-30	-23	-11
O=C(COc1ccc(Cl)cc1)Nc1ncc([N+](=O)[O-])s1	8	4	46	-1	.	40*	4	-6	-11	-4	10*
Nc1c(-c2ccccc2)c(CSc2nc3ccccc3[nH]2)nn1-c1cccc(Cl)c1	0	5	-3	7	-1	32*	39*	36	36*	28*	57*
O=C(COC(=O)c1ccco1)Nc1nc2ccc([N+](=O)[O-])cc2s1	-19	.	-7	30	.	42*	31	50*	53*	40*	49*
SMILES	Tb hexokinase	NPY-Y1 antag	Calpain2 inh	NPY1 pot ag	NPY-Y2 antag	NPY-Y2 PAM-ag	NPY-Y2 confirm	NPY-Y1 potentiator	NPY-Y1 ag 2	CNGC inhibitor	NPY-Y2 ag 2
Cc1nn(-c2ccccc2)c(N2CCCC2)c1/C=N/NC(=S)Nc1ccccc1F	-20	3	-65	0	7	3	.	.	.	.	.
CCc1ccc(C(=O)NN(C(=O)c2ccc(CC)cc2)C(C)(C)C)cc1	32	-6	23	37	3	35*	44*	61*	58*	47*	34*
O=C(NC(=S)Nc1ccc(CN2CCCCC2)cc1)c1ccco1	-10	1	-14	8	.	0	.	.	.	.	.
C=CCNC(=O)COc1cc(C)cc(C)c1C	3	1	-6	5	.	4	.	.	.	.	.
C=CCOc1ccc(Br)cc1CNC(C)(C)C	4	1	-13	24	.	14	.	.	.	.	.
CCCc1cc(-c2[nH]ncc2-c2ccc(C(=O)OCC)o2)c(O)cc1O	3	-1	-2	26	-2	41*	20	19	10	13	22*
CCCOc1ccc(/C=N/Nc2ccc(C(=O)O)cc2)c(OCCC)c1	4	1	9	15	.	30*	13	17	11	9	21*

Screens: PubChem, several laboratories
